Like-named read-outs stand apart in the source and are kept apart here.
Columns and labels:
α1β3γ2 GABAA receptors = α1β3γ2 GABAA receptors (Rattus norvegicus, UniProt P18508+P62813); assay: Two electrode voltage clamp, modulation of EC3 GABA current in Xenopus oocytes; type: cell-based
α2β3γ2 GABAA receptors = α2β3γ2 GABAA receptors (Rattus norvegicus, UniProt P18508+P23576); assay: as above; type: cell-based
α3β3γ2 GABAA receptors = α3β3γ2 GABAA receptors (Rattus norvegicus, UniProt P18508+P20236); assay: as above; type: cell-based
Chain of α3β3γ2 GABAA receptors (P20236 29-493): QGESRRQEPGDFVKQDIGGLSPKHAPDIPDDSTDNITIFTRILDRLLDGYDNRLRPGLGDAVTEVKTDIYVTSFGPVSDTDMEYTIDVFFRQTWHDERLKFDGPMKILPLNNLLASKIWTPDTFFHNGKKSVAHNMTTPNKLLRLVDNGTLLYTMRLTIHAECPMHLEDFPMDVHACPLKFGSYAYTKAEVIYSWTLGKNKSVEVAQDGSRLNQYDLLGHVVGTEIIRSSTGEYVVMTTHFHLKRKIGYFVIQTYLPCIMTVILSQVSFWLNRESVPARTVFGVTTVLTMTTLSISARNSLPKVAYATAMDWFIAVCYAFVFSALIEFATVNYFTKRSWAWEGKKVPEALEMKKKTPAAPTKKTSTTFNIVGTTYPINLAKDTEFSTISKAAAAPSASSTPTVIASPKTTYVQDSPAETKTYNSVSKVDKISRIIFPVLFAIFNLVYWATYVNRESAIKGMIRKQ
Chain of α3β3γ2 GABAA receptors (P63079 26-473 partner): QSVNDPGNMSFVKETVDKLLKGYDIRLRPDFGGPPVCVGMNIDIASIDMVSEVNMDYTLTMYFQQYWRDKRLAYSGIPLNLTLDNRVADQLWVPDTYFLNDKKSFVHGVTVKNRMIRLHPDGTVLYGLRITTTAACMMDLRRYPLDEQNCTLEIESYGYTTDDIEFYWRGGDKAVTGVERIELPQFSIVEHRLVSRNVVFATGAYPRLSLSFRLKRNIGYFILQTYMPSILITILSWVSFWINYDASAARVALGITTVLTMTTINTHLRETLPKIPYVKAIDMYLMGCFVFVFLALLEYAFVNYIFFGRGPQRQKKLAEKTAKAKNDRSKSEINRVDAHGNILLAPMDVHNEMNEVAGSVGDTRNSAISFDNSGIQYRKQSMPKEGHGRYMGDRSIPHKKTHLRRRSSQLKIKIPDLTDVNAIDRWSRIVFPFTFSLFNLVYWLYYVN
Chain of α3β3γ2 GABAA receptors (P18508 39-466): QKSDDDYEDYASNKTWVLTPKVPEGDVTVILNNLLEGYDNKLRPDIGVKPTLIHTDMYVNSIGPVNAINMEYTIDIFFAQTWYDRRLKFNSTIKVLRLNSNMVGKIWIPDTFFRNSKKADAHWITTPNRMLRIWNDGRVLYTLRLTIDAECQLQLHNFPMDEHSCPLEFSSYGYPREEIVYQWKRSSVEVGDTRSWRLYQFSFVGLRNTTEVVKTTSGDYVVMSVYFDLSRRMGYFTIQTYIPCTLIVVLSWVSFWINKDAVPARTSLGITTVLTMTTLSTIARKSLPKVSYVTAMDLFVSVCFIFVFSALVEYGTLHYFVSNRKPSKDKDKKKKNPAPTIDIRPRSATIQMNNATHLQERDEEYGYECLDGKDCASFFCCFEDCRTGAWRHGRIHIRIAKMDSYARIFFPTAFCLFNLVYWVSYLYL

α5β3γ2 GABAA receptors = α5β3γ2 GABAA receptors (Rattus norvegicus, UniProt P18508+P19969); assay: as above; type: cell-based; settings: for % of control current: EC3 GABA, α5β3γ2
Chain of α5β3γ2 GABAA receptors (P19969 32-464 limits assumed): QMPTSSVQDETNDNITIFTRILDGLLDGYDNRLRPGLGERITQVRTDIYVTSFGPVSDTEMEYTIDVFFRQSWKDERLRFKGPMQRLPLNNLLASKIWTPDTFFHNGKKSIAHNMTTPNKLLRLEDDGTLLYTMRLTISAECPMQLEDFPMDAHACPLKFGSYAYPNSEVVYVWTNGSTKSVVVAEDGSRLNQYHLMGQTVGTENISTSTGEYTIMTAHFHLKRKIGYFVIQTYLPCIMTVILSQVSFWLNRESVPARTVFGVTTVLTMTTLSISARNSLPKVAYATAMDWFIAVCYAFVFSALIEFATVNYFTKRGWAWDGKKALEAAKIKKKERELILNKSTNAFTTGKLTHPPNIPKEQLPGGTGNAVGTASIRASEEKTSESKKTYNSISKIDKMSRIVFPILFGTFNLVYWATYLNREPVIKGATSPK
Chain of α5β3γ2 GABAA receptors (P63079 26-473 partner): as the sequence (P63079 26-473 partner) above
Chain of α5β3γ2 GABAA receptors (P18508 39-466): as the sequence (P18508 39-466) above

[1] = system: spatial learning and memory; assay: Morris water maze; type: in vivo, male Wistar rats; settings: for effect on Morris water-maze performance on its own: WYS8 0.2, 1 and 10 mg/kg i.p., β-CCt 5 mg/kg i.p.
Procedure, shortened: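 Male Wistar rats, 220–250 g, n=8/group, dosed i.p. in 85% water/14% propylene glycol/1% Tween 80 (sonicated) 20 min before each daily block for 5 acquisition days. Pool 200 cm wide with 23°C water; 15×10 cm platform 2 cm below the surface. Each block had 4 trials (max 120 s, 60 s interval, pseudorandom starts). Per-rat daily means were recorded. The probe trial measured target-region time and peripheral-ring distance.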

[2] = Quantification in rat brain tissue; type: in vivo, Wistar rats; settings: Wistar, intraperitoneal, 10 mg/kg, total brain concentration, highest behaviorally tested dose
α1β3γ2 GABAA/BZ site = settings: recombinant human receptors; ref Yin et al., 2010; cited from earlier work
α2β3γ2 GABAA/BZ site = settings: α2 GABAA receptors; ref Yin et al., 2010; cited from earlier work
α3β3γ2 GABAA/BZ site = settings: α3 GABAA receptors; ref Yin et al., 2010; cited from earlier work
α5β3γ2 GABAA/BZ site = settings: α5 GABAA receptors; ref Yin et al., 2010; cited from earlier work
α1 GABAA receptors = settings: after 7 days of treatment, ref Wu et al., 1995, cited from earlier work
[3] = system: spatial learning and memory; settings: ref Savić et al, 2009, cited from earlier work
[4] = WYS8 0.2 and 10 mg/kg + DZP 2 mg/kg i.p.

Chain of α2β3γ2 GABAA receptors (P23576 29-451): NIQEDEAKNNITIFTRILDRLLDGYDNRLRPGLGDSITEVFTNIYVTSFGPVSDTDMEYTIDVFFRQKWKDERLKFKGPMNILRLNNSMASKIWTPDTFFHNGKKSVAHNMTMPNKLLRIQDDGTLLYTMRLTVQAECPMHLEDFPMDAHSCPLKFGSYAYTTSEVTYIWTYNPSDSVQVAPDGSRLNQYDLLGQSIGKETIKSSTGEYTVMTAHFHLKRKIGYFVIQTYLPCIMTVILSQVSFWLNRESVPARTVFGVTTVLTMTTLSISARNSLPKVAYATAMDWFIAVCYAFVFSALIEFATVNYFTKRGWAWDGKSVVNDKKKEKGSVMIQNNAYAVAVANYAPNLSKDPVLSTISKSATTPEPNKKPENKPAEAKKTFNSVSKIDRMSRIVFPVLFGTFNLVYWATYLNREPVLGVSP
Chain of α2β3γ2 GABAA receptors (P63079 26-473 partner): as the sequence (P63079 26-473 partner) above
Chain of α2β3γ2 GABAA receptors (P18508 39-466): as the sequence (P18508 39-466) above
Chain of α1β3γ2 GABAA receptors (P62813 28-455): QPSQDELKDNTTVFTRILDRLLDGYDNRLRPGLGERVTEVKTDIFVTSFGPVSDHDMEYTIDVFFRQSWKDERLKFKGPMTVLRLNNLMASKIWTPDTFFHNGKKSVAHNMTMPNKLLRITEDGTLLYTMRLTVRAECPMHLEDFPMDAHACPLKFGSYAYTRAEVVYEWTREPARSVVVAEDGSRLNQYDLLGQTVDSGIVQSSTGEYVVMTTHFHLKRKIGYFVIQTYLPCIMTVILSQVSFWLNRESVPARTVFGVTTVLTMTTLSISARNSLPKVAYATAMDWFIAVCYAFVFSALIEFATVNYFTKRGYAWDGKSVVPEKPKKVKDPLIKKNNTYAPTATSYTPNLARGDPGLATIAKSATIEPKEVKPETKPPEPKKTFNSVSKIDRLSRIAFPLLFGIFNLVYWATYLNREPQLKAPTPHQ
Chain of α1β3γ2 GABAA receptors (P63079 26-473 partner): as the sequence (P63079 26-473 partner) above
Chain of α1β3γ2 GABAA receptors (P18508 39-466): as the sequence (P18508 39-466) above

In the case of CN1C(=O)CN=C(c2ccccc2)c2cc(Cl)ccc21 [DZP, diazepam, reference compound], the remaining activity at 0.01 µM (α1β3γ2 GABAA receptors; read-out: % of control current) is reported as 136 ± 3%, the remaining activity at 0.01 µM (α2β3γ2 GABAA receptors; read-out: % of control current) is reported as 193 ± 5% and the remaining activity at 0.01 µM (α3β3γ2 GABAA receptors; read-out: % of control current) is reported as 167 ± 8%. For the same compound, the remaining activity at 0.01 µM (α5β3γ2 GABAA receptors; read-out: % of control current) was 160 ± 2% and the “total distance travelled during acquisition” value ([1]; 2 mg/kg i.p., vs solvent-treated controls) was “significantly longer distances than solvent-treated controls during all five days”.

Work on C#Cc1cccc2c1[nH]c1cnc(C(=O)OC(C)(C)C)cc12 [WYS8, 8-ethynyl-β-carboline-3-carboxylate-t-butyl ester] yielded a potentiation (α1β3γ2 GABAA receptors; at 100 nM, α1-subtype) of 40%, a remaining activity at 0.01 µM (α1β3γ2 GABAA receptors; read-out: % of control current) of 124 ± 3% and a remaining activity at 0.1 µM (α1β3γ2 GABAA receptors; read-out: % of control current) of 141 ± 5%. For the same compound, the “% of control current” value (α2β3γ2 GABAA receptors; 10 nM compound, EC3 GABA, α2β3γ2) was “no significant stimulation”, the remaining activity at 0.1 µM (α2β3γ2 GABAA receptors; read-out: % of control current) was 109 ± 2% and the “% of control current” value (α3β3γ2 GABAA receptors; 10 nM compound, EC3 GABA, α3β3γ2) was “no significant stimulation”. The remaining activity at 0.1 µM (α3β3γ2 GABAA receptors; read-out: % of control current) was 126 ± 7%, the “% of control current” value (α5β3γ2 GABAA receptors; 10 nM compound) was “no significant stimulation” and the “% of control current” value (α5β3γ2 GABAA receptors; 100 nM compound) was “non-significant changes”. The “modulation of EC3 GABA response” value (α5β3γ2 GABAA receptors; 1 μM compound, α5 GABAA receptors) was “significant, though relatively small negative modulation”, the concentration at 20 min [2] was less than 100 nM and the “effect of addition to DZP on DZP's actions in the water maze” value ([1]; WYS8 0.2, 1 and 10 mg/kg + DZP 2 mg/kg i.p.) was “did not generally affect the BZ’s actions”. For the same compound, the “activity in the water maze when combined with β-CCt” value ([1]; WYS8 0.2, 1 and 10 mg/kg + β-CCt 5 mg/kg i.p.) was “devoid of any activity”, the “effect on Morris water-maze performance on its own” value [1] was “no substantial effect” and the “latency on the fourth day, combination with DZP vs DZP alone” value [1, 4] was “significantly longer latencies than those treated with DZP alone”. The “total distance on the fourth day, combination with DZP vs DZP alone” value [1, 4] was “significantly longer distances than those treated with DZP alone”, the “binding affinity at α1 GABAA receptors” value (α1β3γ2 GABAA/BZ site) was “sub-nanomolar” and the Ki (α2β3γ2 GABAA/BZ site) was 111 nM. For the same compound, the Ki (α3β3γ2 GABAA/BZ site) was 102 nM and the Ki (α5β3γ2 GABAA/BZ site) was 208 nM.

For CCN(CC)CCN1C(=O)CN=C(c2ccccc2F)c2cc(Cl)ccc21 [flurazepam], the “decrease of binding of radiolabelled zolpidem” value (α1 GABAA receptors; cerebellum) is listed as 23% and the “decrease of binding of radiolabelled zolpidem” value (α1 GABAA receptors; hippocampus) is listed as 14%.

For CC(C)(C)OC(=O)c1cc2c(cn1)[nH]c1ccccc12 [β-CCt, t-butyl-β-carboline-3-carboxylate, reference compound], the “effect on Morris water-maze performance on its own” value [1] is listed as “no substantial effect”, the “binding affinity at α1 GABAA receptors” value (α1β3γ2 GABAA/BZ site) is listed as “sub-nanomolar” and the “effect on spatial learning deficits induced by DZP in the water maze” value ([3]; acquisition) is listed as “almost completely abolished”. The “effect on spatial memory deficits induced by DZP, probe trial” value [3] was “at least partially prevented”.
